Our source for the inhibition, Activity and IC50 values is ChEMBL document CHEMBL1156961, “Inhibition of Escherichia coli glycosyltransferase MurG and Mycobacterium tuberculosis Gal transferase by uridine-linked transition state mimics” (Bioorg Med Chem, 2010).

The source made the active and inactive calls. No cut-off for these calls is given here.

In general, inhibition refers to the percentage by which the read-out fell short of the control. The term IC50 denotes the concentration that inhibits the measured activity by half.

Assay [1] deals with Escherichia coli. The assay can be described thus: Inhibition of Escherichia coli recombinant C terminal His-tagged MurG expressed in Escherichia coli C43 assessed as inhibition of […] labelled lipid intermediate 2 formation at 1 mM over 15 mins by scintillation counting.
Assay [2] deals with T1, Galactofuranosyltransferase GlfT2 (Mycobacterium tuberculosis) (UniProt O53585).
T1 sequence (whole entry): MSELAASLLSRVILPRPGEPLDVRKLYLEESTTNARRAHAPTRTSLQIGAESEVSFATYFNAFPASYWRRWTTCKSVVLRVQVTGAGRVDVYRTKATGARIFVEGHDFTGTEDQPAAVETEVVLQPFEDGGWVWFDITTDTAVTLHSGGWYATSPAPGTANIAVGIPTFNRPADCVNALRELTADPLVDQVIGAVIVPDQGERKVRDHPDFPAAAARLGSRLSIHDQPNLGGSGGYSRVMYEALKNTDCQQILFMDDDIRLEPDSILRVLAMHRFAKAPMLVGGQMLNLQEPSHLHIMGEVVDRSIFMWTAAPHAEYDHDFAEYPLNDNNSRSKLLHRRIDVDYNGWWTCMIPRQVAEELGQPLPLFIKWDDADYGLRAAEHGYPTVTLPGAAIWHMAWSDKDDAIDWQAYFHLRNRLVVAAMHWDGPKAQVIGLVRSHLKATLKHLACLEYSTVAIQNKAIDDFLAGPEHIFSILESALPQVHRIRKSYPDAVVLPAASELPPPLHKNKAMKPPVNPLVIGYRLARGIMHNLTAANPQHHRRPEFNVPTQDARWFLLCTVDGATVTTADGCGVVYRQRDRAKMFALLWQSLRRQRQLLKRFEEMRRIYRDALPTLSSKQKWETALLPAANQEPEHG
The assay can be described thus: Inhibition of Mycobacterium tuberculosis GlfT2 assessed as incorporation of [14C]Gal at 1 mM by scintillation counting.

The subject of assay [3] is Escherichia coli. The assay is described as follows: Antibacterial activity against Escherichia coli BL21 at 100 ug/ml after 24 hrs. The class given is functional, organism-based. The gist of the method: (§1)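 LB broth culture grown overnight at 37 °C from a single colony, diluted to 2% in fresh LB and mixed 1:1 with sterile aqueous compound (200 μg/ml or 1 mg/ml solution) or water. Incubated at 37 °C, growth followed by OD595 at 3, 6 and 24 h.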

A further assay has as its system Bacillus subtilis. The assay is described as follows: Antibacterial activity against Bacillus subtilis W23 at 100 ug/ml after 24 hrs. In kind it is functional, organism-based. The gist of the method:
as §1

The subject of another assay is Pseudomonas putida. The assay is described as follows: Antibacterial activity against Pseudomonas putida ATCC 33015 at 100 ug/ml after 24 hrs. The class given is functional, organism-based. The method in brief: as §1
Assay [4] is described as follows: Inhibition of Escherichia coli recombinant C terminal His-tagged MurG expressed in Escherichia coli C43 assessed as inhibition of [3H]UDPGlc labelled lipid intermediate 2 formation over 15 mins by scintillation counting.

For the molecule `COC(=O)[C@@H]1[C@@H]2C(=O)N(CC(=O)NC[C@H]3O[C@@H](n4ccc(=O)[nH]c4=O)[C@H](O)[C@@H]3O)C(=O)[C@@H]2N[C@@H]1c1cccc(OC)c1OC`, the inhibition in the assay with Escherichia coli [1] worked out at 0%. Take `COc1ccccc1[C@H]1N[C@@](C)(COC(=O)CC(=O)OC[C@H]2O[C@@H](n3ccc(=O)[nH]c3=O)[C@H](O)[C@@H]2O)[C@H]2C(=O)N(c3ccccc3)C(=O)[C@@H]12`: in assay [2], the inhibition came to 0%. With `COC(=O)[C@@H]1[C@@H]2C(=O)N(CC(=O)NC[C@H]3O[C@@H](n4ccc(=O)[nH]c4=O)[C@H](O)[C@@H]3O)C(=O)[C@@H]2N[C@@H]1c1ccccc1`, the inhibition in assay [2] turned out to be 80%; in the assay on Escherichia coli [1] it was 0%.

`COC(=O)[C@H]1[C@@H](c2ccccc2OC)N[C@@](C)(C(=O)N2CCC[C@H]2C(=O)NC[C@H]2O[C@@H](n3ccc(=O)[nH]c3=O)[C@H](O)[C@@H]2O)[C@H]1C(=O)OC`: the inhibition in assay [2] worked out at 0%. On the same count and under the same terms, the same measure for `COc1ccccc1[C@H]1N[C@@](C)(COC(=O)CCC(=O)OC[C@H]2O[C@@H](n3ccc(=O)[nH]c3=O)[C@H](O)[C@@H]2O)[C@H]2C(=O)N(c3ccccc3)C(=O)[C@@H]12` (mixture of isomers): 0%. On to `COc1ccccc1[C@H]1N[C@@](C)(C(=O)NCC(=O)NC[C@H]2O[C@@H](n3ccc(=O)[nH]c3=O)[C@H](O)[C@@H]2O)[C@H]2C(=O)N(c3ccccc3)C(=O)[C@@H]12` (mixture of isomers), for which the result in the assay on Escherichia coli [3], with Bacillus subtilis and with Pseudomonas putida was inactive. Also, the inhibition in assay [2] amounted to 0%. As for `COC(=O)[C@@H]1[C@@H]2C(=O)N(CC(=O)NC[C@H]3O[C@@H](n4ccc(=O)[nH]c4=O)[C@H](O)[C@@H]3O)C(=O)[C@@H]2N[C@@H]1c1ccccc1OC`, the inhibition (in assay [2]; in the assay with Escherichia coli [1]) was 0% in each case. For `C[C@@]1(C(=O)NCC(=O)NC[C@H]2O[C@@H](n3ccc(=O)[nH]c3=O)[C@H](O)[C@@H]2O)N[C@H]([C@H](O)CO)[C@@H]2C(=O)N(c3ccccc3)C(=O)[C@@H]21`, the inhibition in assay [2] stood at 0%.

`COc1cccc([C@H]2N[C@@](C)(C(=O)NCC(=O)NC[C@H]3O[C@@H](n4ccc(=O)[nH]c4=O)[C@H](O)[C@@H]3O)[C@H]3C(=O)N(c4ccccc4)C(=O)[C@@H]23)c1OC`: the inhibition in assay [2] is 0%. Take `COC(=O)[C@H]1[C@@H](c2ccccc2OC)N[C@@](C)(C(=O)NCC(=O)NC[C@H]2O[C@@H](n3ccc(=O)[nH]c3=O)[C@H](O)[C@@H]2O)[C@@H]1C(=O)OC` (mixture of isomers): the IC50 in assay [4] is over 5 mM. Further, the inhibition in assay [2] turned out to be 0%. Taken in the same sequence, the figures for `COC(=O)[C@@H]1[C@@H]2C(=O)N(CC(=O)NC[C@H]3O[C@@H](n4ccc(=O)[nH]c4=O)[C@H](O)[C@@H]3O)C(=O)[C@@H]2N[C@@H]1c1ccc(OC)c(OC)c1` were 4 mM and 0%. Take `COC(=O)[C@H]1[C@@H](c2ccccc2OC)N[C@@](C)(C(=O)N2CCC[C@H]2C(=O)NC[C@H]2O[C@@H](n3ccc(=O)[nH]c3=O)[C@H](O)[C@@H]2O)[C@@H]1C(=O)OC` (mixture of isomers): the inhibition in assay [2] was found to be 0%. On to `COc1ccccc1[C@H]1N[C@@](C)(C(=O)N2CCC[C@H]2C(=O)NC[C@H]2O[C@@H](n3ccc(=O)[nH]c3=O)[C@H](O)[C@@H]2O)[C@H]2C(=O)NC(=O)[C@@H]12`, for which the half-inhibitory concentration (IC50) in assay [4] was over 5 mM. For `COC(=O)[C@@H]1[C@H]2C(=O)N(CC(=O)NC[C@H]3O[C@@H](n4ccc(=O)[nH]c4=O)[C@H](O)[C@@H]3O)C(=O)[C@@H]2N[C@@H]1c1ccccc1OC`, the inhibition in assay [2] was 0%; in the assay on Escherichia coli [1], 22%.
